In ChEMBL document CHEMBL1165943, “Design and synthesis of new anticancer pyrimidines with multiple-kinase inhibitory effect” (Bioorg Med Chem, 2010):

Legend:
Format in all cases: functional
A549 = experiment: Cytotoxicity against human A549 cells assessed as cell growth at 10 uM; settings: Homo sapiens, A549; read-out: Activity
Outline: (§1)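 Single-concentration screen at 10 μM across the 60-cell-line panel (nine tissue types); growth percentage recorded per cell line, with inhibition taken as 100 minus growth percentage.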

NCI-H226 = experiment: Cytotoxicity against human NCI-H226 cells assessed as cell growth at 10 uM; settings: Homo sapiens, NCI-H226; read-out: Activity
Outline: (§2)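 Single-dose screen at 10 μM across the 60-cell-line panel. Cells grown in RPMI 1640 with 5% FBS and 2 mM L-glutamine, seeded at 5,000–40,000 cells/well according to doubling time, and treated 24 h later. Exposure lasted 48 h at 37 °C, 5% CO₂. Adherent cells were fixed with cold TCA, suspension cells were fixed settled, and both were stained with SRB and read at 515 nm. Growth % was recorded, with inhibition % = 100 − growth %.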

NCI-H23 = experiment: Cytotoxicity against human NCI-H23 cells assessed as cell growth at 10 uM; settings: Homo sapiens, NCI-H23; read-out: Activity; outline: as §2
COLO 205 = experiment: Cytotoxicity against human COLO205 cells assessed as cell growth at 10 uM; settings: Homo sapiens, COLO 205; read-out: Activity; outline: as §1
SNB-19 = experiment: Cytotoxicity against human SNB19 cells assessed as cell growth at 10 uM; settings: read-out: Activity; outline: as §2
LOX IMVI = experiment: Cytotoxicity against human LOXIMVI cells assessed as cell growth at 10 uM; settings: Homo sapiens, LOX IMVI; read-out: Activity; outline: as §2
MDA-MB-435 = experiment: Cytotoxicity against human MDA-MB-435 cells assessed as cell growth at 10 uM; settings: read-out: Activity; outline: as §2
UACC-257 = experiment: Cytotoxicity against human UACC257 cells assessed as cell growth at 10 uM; settings: Homo sapiens, UACC-257; read-out: Activity; outline: as §2
UACC-62 = experiment: Cytotoxicity against human UACC62 cells assessed as cell growth at 10 uM; settings: Homo sapiens, UACC-62; read-out: Activity; outline: as §2
OVCAR-5 = experiment: Cytotoxicity against human OVCAR5 cells assessed as cell growth at 10 uM; settings: Homo sapiens, OVCAR-5; read-out: Activity; outline: as §2
786-0 = experiment: Cytotoxicity against human 786-0 cells assessed as cell growth at 10 uM; settings: Homo sapiens, 786-0; read-out: Activity; outline: as §1
A498 = experiment: Cytotoxicity against human A498 cells assessed as cell growth at 10 uM; settings: Homo sapiens, A498; read-out: Activity; outline: as §1
RXF 393 = experiment: Cytotoxicity against human RXF393 cells assessed as cell growth at 10 uM; settings: Homo sapiens, RXF 393; read-out: Activity; outline: as §2
SN12C = experiment: Cytotoxicity against human SN12C cells assessed as cell growth at 10 uM; settings: Homo sapiens, SN12C; read-out: Activity; outline: as §2
PC-3 = experiment: Cytotoxicity against human PC3 cells assessed as cell growth at 10 uM; settings: Homo sapiens, PC-3; read-out: Activity; outline: as §2
MCF7 = experiment: Cytotoxicity against human MCF7 cells assessed as cell growth at 10 uM; settings: Homo sapiens, MCF7; read-out: Activity; outline: as §2
MDA-MB-231 = experiment: Cytotoxicity against human MDA-MB-231 cells assessed as cell growth at 10 uM; settings: Homo sapiens, MDA-MB-231; read-out: Activity; outline: as §2
[1] = Cytotoxicity against human Hs 578T cells assessed as cell growth at 10 uM; settings: read-out: Activity; outline: as §1
BT-549 = experiment: Cytotoxicity against human BT549 cells assessed as cell growth at 10 uM; settings: Homo sapiens, BT-549; read-out: Activity; outline: as §1
[2] = Growth inhibition of human NCI60 cells at 10 uM after 48 hrs by sulforhodamine B assay relative to control; settings: Homo sapiens, NCI60, 48 h; read-out: GI
Outline: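 Single 10 µM dose across the 60-line panel for 48 h, with the same culture, TCA fixation and SRB 515 nm read-out. Inhibition % = 100 − growth %, given as the mean over the 60 cell lines.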

CCRF-CEM = experiment: Cytotoxicity against human CCRF-CEM cells assessed as cell growth at 10 uM; settings: Homo sapiens, CCRF-CEM; read-out: Activity; outline: as §1
[3] = Cytotoxicity against human […] cells assessed as cell growth at 10 uM; settings: Homo sapiens, RPMI8266; read-out: Activity; outline: as §2
HOP-92 = experiment: Cytotoxicity against human HOP92 cells assessed as cell growth at 10 uM; settings: Homo sapiens, HOP-92; read-out: Activity; outline: as §1

Row | SMILES | growth at 10 µM (A549) [%] | growth at 10 µM (NCI-H226) [%] | growth at 10 µM (NCI-H23) [%] | growth at 10 µM (COLO 205) [%] | growth at 10 µM (SNB-19) [%] | growth at 10 µM (LOX IMVI) [%] | growth at 10 µM (MDA-MB-435) [%] | growth at 10 µM (UACC-257) [%] | growth at 10 µM (UACC-62) [%] | growth at 10 µM (OVCAR-5) [%] | growth at 10 µM (786-0) [%] | growth at 10 µM (A498) [%] | growth at 10 µM (RXF 393) [%] | growth at 10 µM (SN12C) [%] | growth at 10 µM (PC-3) [%] | growth at 10 µM (MCF7) [%] | growth at 10 µM (MDA-MB-231) [%] | growth at 10 µM [1] [%] | growth at 10 µM (BT-549) [%] | inhibition of growth at 10 µM [2] [%] | other results
1 | FC(F)(F)c1cc(Nc2nccc(-c3cccnc3)n2)cc(C(F)(F)F)c1 | 93.8 | 99.6 | 97.9 | 119 | 94 | 100 | 102 | 111 | 102 | 97 | 97.1 | 103 | 79 | 88 | 105 | 96 | 91.3 | 103 | 107 | -0.32 | –
2 | Cc1ccc(Nc2nc(C)cc(-c3cccnc3)n2)c(C)c1 | 90.3 | 94.8 | 90.9 | 122 | 101 | 102 | 95.4 | 100 | 82.4 | 106 | 93.2 | 96.1 | 90.7 | 91.2 | 91.7 | 90 | 87.6 | 95.9 | 95.9 | 3.91 | growth at 10 µM (CCRF-CEM): 95.4%; growth at 10 µM [3]: 86.7%; growth at 10 µM (HOP-92): 86.9%
3 | Cc1cc(-c2cccnc2)nc(NC(=O)c2cccc(C(F)(F)F)c2)n1 | 97.4 | 97.5 | 101 | 119 | 90.8 | 103 | 100 | 99.6 | 92.3 | 95.7 | 95.2 | 93.9 | 90.8 | 95.3 | 99.2 | 91.5 | 98.4 | 107 | 97 | 0.62 | growth at 10 µM (CCRF-CEM): 94.8%; growth at 10 µM [3]: 98.6%; growth at 10 µM (HOP-92): 107%
4 | FC(F)(F)c1cc(Nc2nccc(-c3ccc(Nc4ccccc4)nc3)n2)cc(C(F)(F)F)c1 | 96.2 | 98 | 98.2 | 104 | 91.6 | 103 | 108 | 99.5 | 99.1 | 97.3 | 105 | 104 | 107 | – | 95.2 | 75.4 | 97.5 | 101 | 105 | 0.2 | growth at 10 µM (CCRF-CEM): 96.6%; growth at 10 µM [3]: 98.3%; growth at 10 µM (HOP-92): 100%
5 | O=C(Nc1cc(C(F)(F)F)cc(C(F)(F)F)c1)Nc1nccc(-c2ccc(Nc3ccccc3)nc2)n1 | 105 | 104 | 108 | 136 | 109 | 112 | 129 | 112 | 101 | 87 | 112 | 107 | – | 106 | 93.5 | 99.6 | 93.4 | 102 | 111 | -6.98 | growth at 10 µM (CCRF-CEM): 96.8%; growth at 10 µM [3]: 102%; growth at 10 µM (HOP-92): 116%
